# Results from ChEMBL document CHEMBL4411315, “Discovery of Novel Dual Histone Deacetylase and Mammalian Target of Rapamycin Target Inhibitors as a Promising Strategy for Cancer Therapy” (J Med Chem, 2019).
# Activity calls are given as the source filed them. The rule behind the calls is not given here.
# Assays:
# MV4-11 [1] = assay: Antiproliferative activity against human MV4-11 cells after 72 hrs by MTT assay; assay type: functional, cell-based; conditions: MV4-11, 72 h
# OCI-AML2 = assay: Antiproliferative activity against human OCI-AML2 cells after 72 hrs by MTT assay; assay type: functional, cell-based; conditions: OCI-AML2, 72 h
# OCI-AML-3 = assay: Antiproliferative activity against human OCI-AML3 cells after 72 hrs by MTT assay; assay type: functional, cell-based; conditions: OCI-AML-3, 72 h
# MV4-11 [2] = assay: Induction of apoptosis in human MV4-11 cells assessed as early apoptotic cells at 1 uM after 48 hrs by Annexin V-FITC/propidium iodide staining-based flow cytometric analysis (reference value: 10.7%); assay type: functional
# MV4-11 [3] = assay: Induction of apoptosis in human MV4-11 cells assessed as late apoptotic cells at 1 uM after 48 hrs by Annexin V-FITC/propidium iodide staining-based flow cytometric analysis (reference value: 5.03%); assay type: functional
# MV4-11 [4] = assay: Induction of apoptosis in human MV4-11 cells assessed as necrotic cells at 1 uM after 48 hrs by Annexin V-FITC/propidium iodide staining-based flow cytometric analysis (reference value: 0.17%); assay type: functional
# MV4-11 [5] = assay: Induction of apoptosis in human MV4-11 cells assessed as viable cells at 1 uM after 48 hrs by Annexin V-FITC/propidium iodide staining-based flow cytometric analysis (reference value: 84.1%); assay type: functional
# MV4-11 [6] = assay: Induction of apoptosis in human MV4-11 cells assessed as early apoptotic cells at 0.3 uM after 48 hrs in presence of 1 uM SAHA by Annexin V-FITC/propidium iodide staining-based flow cytometric analysis (reference value: 10.7%); assay type: functional
# MV4-11 [7] = assay: Induction of apoptosis in human MV4-11 cells assessed as late apoptotic cells at 0.3 uM after 48 hrs in presence of 1 uM SAHA by Annexin V-FITC/propidium iodide staining-based flow cytometric analysis (reference value: 5.03%); assay type: functional
# MV4-11 [8] = assay: Induction of apoptosis in human MV4-11 cells assessed as necrotic cells at 0.3 uM after 48 hrs in presence of 1 uM SAHA by Annexin V-FITC/propidium iodide staining-based flow cytometric analysis (reference value: 0.17%); assay type: functional
# MV4-11 [9] = assay: Induction of apoptosis in human MV4-11 cells assessed as viable cells at 0.3 uM after 48 hrs in presence of 1 uM SAHA by Annexin V-FITC/propidium iodide staining-based flow cytometric analysis (reference value: 84.1%); assay type: functional
# MM1.S [10] = assay: Induction of apoptosis in human MM1S cells assessed as early apoptotic cells at 1 uM after 48 hrs by Annexin V-FITC/propidium iodide staining-based flow cytometric analysis (reference value: 0.38%); assay type: functional
# MM1.S [11] = assay: Induction of apoptosis in human MM1S cells assessed as late apoptotic cells at 1 uM after 48 hrs by Annexin V-FITC/propidium iodide staining-based flow cytometric analysis (reference value: 0.42%); assay type: functional
# MM1.S [12] = assay: Induction of apoptosis in human MM1S cells assessed as necrotic cells at 1 uM after 48 hrs by Annexin V-FITC/propidium iodide staining-based flow cytometric analysis (reference value: 0.32%); assay type: functional
# MM1.S [13] = assay: Induction of apoptosis in human MM1S cells assessed as viable cells at 1 uM after 48 hrs by Annexin V-FITC/propidium iodide staining-based flow cytometric analysis (reference value: 98.9%); assay type: functional
# MM1.S [14] = assay: Induction of apoptosis in human MM1S cells assessed as early apoptotic cells at 0.3 uM after 48 hrs in presence of 1 uM SAHA by Annexin V-FITC/propidium iodide staining-based flow cytometric analysis (reference value: 0.38%); assay type: functional
# MM1.S [15] = assay: Induction of apoptosis in human MM1S cells assessed as late apoptotic cells at 0.3 uM after 48 hrs in presence of 1 uM SAHA by Annexin V-FITC/propidium iodide staining-based flow cytometric analysis (reference value: 0.42%); assay type: functional
# MM1.S [16] = assay: Induction of apoptosis in human MM1S cells assessed as necrotic cells at 0.3 uM after 48 hrs in presence of 1 uM SAHA by Annexin V-FITC/propidium iodide staining-based flow cytometric analysis (reference value: 0.32%); assay type: functional
# MM1.S [17] = assay: Induction of apoptosis in human MM1S cells assessed as viable cells at 0.3 uM after 48 hrs in presence of 1 uM SAHA by Annexin V-FITC/propidium iodide staining-based flow cytometric analysis (reference value: 98.9%); assay type: functional
# [18] = Toxicity against NOD/SCID mouse xenografted with human MM1S cells assessed as mouse survival at 25 mg/kg, po qd administered for 10 days co-treated with 50 mg/kg SAHA; assay type: organism-based; conditions: in vivo, 240 h
# Procedure, shortened: (§1)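 MM1S s.c. xenograft: 10^7 cells in serum-free RPMI 1640, right flank, female NOD/SCID mice aged 5-6 weeks, randomised at 100-200 mm3 (n=6 per group). Oral daily dosing used physiological saline with 2.5% DMSO and 10% cyclodextrin, pH 9; the combination was given as a suspension. Caliper measurements were taken every 2 days. Survivors were counted.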
# [19] = target: T1, Serine/threonine-protein kinase mTOR (Homo sapiens, UniProt P42345); conditions: MV4-11, 1 to 10 uM
# [20] = target: T1, Serine/threonine-protein kinase mTOR; conditions: MV4-11, 1 to 10 uM; remark: listed apart in the source
# [21] = target: T1, Serine/threonine-protein kinase mTOR; conditions: MV4-11, 10 uM
# MM1.S [22] = assay: Antitumor activity against human MM1S cells xenografted in NOD/SCID mouse assessed as tumor growth inhibition at 25 mg/kg, po qd administered for 10 days and measured every 2 days post last dose in presence of 50 mg/kg SAHA by caliper method relative to control
# HCT-116 = assay: Antiproliferative activity against human HCT116 cells after 72 hrs by MTT assay; assay type: functional, cell-based; conditions: HCT-116, 72 h
# Raji = assay: Antiproliferative activity against human Raji cells after 72 hrs by MTT assay; assay type: functional, cell-based
# Procedure, shortened: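 Log-phase cells were plated at 10000-15000 per well and exposed to serial concentrations after 24 h for 72 h. Read-out was MTT for 1-3 h, then 20% SDS overnight and absorbance at 570 nm. IC50 was calculated from growth versus untreated control, as mean ± SEM of at least three independent experiments.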
# MM1.S [23] = assay: Antiproliferative activity against human MM1S cells after 72 hrs by MTT assay; assay type: functional, cell-based
# [24] = target: T1, Serine/threonine-protein kinase mTOR; assay: Inhibition of recombinant N-terminal FLAG-tagged human mTOR (1362 to end residues) using ULight-4E-BP1 (Thr37/46) peptide as substrate after 1 hr by fluorescence assay
# Procedure, shortened: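 mTOR enzyme, ATP, compound and ULight-4E-BP1 (Thr37/46) peptide in kinase buffer were incubated 1 h at room temperature. EDTA quench plus Eu-anti-phospho-4E-BP1 antibody was added and equilibrated 1 h. TR-FRET was read at excitation 320 or 340 nm and emission 665 nm. Curves were fitted, and values are means of at least two experiments.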
# [25] = target: T2, PI3-kinase p110-alpha/p85-alpha (Homo sapiens) (UniProt P27986+P42336); assay: Inhibition of recombinant human full length N-terminal His-tagged/untagged p110alpha/p85alpha expressed in baculovirus expression system at 1000 nM using PIP2 as substrate after 1 hr by Kinase-Glo reagent-based assay relative to control
# Procedure, shortened: (§2)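 PI3Kα (p110α/p85α) incubated with PIP2 substrate and ATP in kinase buffer for 1 h at room temperature. Kinase-Glo reagent was then added for 15 min before luminescence read-out. Inhibition rate at 100 or 1000 nM is the mean of at least two experiments.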
# [26] = target: T2, PI3-kinase p110-alpha/p85-alpha (Homo sapiens); assay: Inhibition of recombinant human full length N-terminal His-tagged/untagged p110alpha/p85alpha expressed in baculovirus expression system at 100 nM using PIP2 as substrate after 1 hr by Kinase-Glo reagent-based assay relative to control; procedure, shortened: as §2
# MV4-11 [27] = assay: Induction of apoptosis in human MV4-11 cells assessed as early apoptotic cells at 1 uM after 48 hrs in presence of 0.3 uM RAPA by Annexin V-FITC/propidium iodide staining-based flow cytometric analysis (reference value: 10.7%); assay type: functional
# MV4-11 [28] = assay: Induction of apoptosis in human MV4-11 cells assessed as late apoptotic cells at 1 uM after 48 hrs in presence of 0.3 uM RAPA by Annexin V-FITC/propidium iodide staining-based flow cytometric analysis (reference value: 5.03%); assay type: functional
# MV4-11 [29] = assay: Induction of apoptosis in human MV4-11 cells assessed as necrotic cells at 1 uM after 48 hrs in presence of 0.3 uM RAPA by Annexin V-FITC/propidium iodide staining-based flow cytometric analysis (reference value: 0.17%); assay type: functional
# MV4-11 [30] = assay: Induction of apoptosis in human MV4-11 cells assessed as viable cells at 1 uM after 48 hrs in presence of 0.3 uM RAPA by Annexin V-FITC/propidium iodide staining-based flow cytometric analysis (reference value: 84.1%); assay type: functional
# MM1.S [31] = assay: Induction of apoptosis in human MM1S cells assessed as early apoptotic cells at 1 uM after 48 hrs in presence of 0.3 uM RAPA by Annexin V-FITC/propidium iodide staining-based flow cytometric analysis (reference value: 0.38%); assay type: functional
# MM1.S [32] = assay: Induction of apoptosis in human MM1S cells assessed as late apoptotic cells at 1 uM after 48 hrs in presence of 0.3 uM RAPA by Annexin V-FITC/propidium iodide staining-based flow cytometric analysis (reference value: 0.42%); assay type: functional
# MM1.S [33] = assay: Induction of apoptosis in human MM1S cells assessed as necrotic cells at 1 uM after 48 hrs in presence of 0.3 uM RAPA by Annexin V-FITC/propidium iodide staining-based flow cytometric analysis (reference value: 0.32%); assay type: functional
# MM1.S [34] = assay: Induction of apoptosis in human MM1S cells assessed as viable cells at 1 uM after 48 hrs in presence of 0.3 uM RAPA by Annexin V-FITC/propidium iodide staining-based flow cytometric analysis (reference value: 98.9%); assay type: functional
# [35] = Toxicity against NOD/SCID mouse xenografted with human MM1S cells assessed as mouse survival at 50 mg/kg, po qd administered for 10 days co-treated with 25 mg/kg RAPA; assay type: organism-based; conditions: in vivo, 240 h; procedure, shortened: as §1
# [36] = Toxicity against NOD/SCID mouse xenografted with human MM1S cells assessed as mouse survival at 50 mg/kg, po qd administered for 10 days; assay type: organism-based; conditions: in vivo, 240 h; procedure, shortened: as §1
compound,measurement,setting,value
CO[C@H]1C[C@@H]2CC[C@@H](C)[C@@](O)(O2)C(=O)C(=O)N2CCCC[C@H]2C(=O)O[C@H]([C@H](C)C[C@@H]2CC[C@@H](O)[C@H](OC)C2)CC(=O)[C@H](C)/C=C(\C)[C@@H](O)[C@@H](OC)C(=O)[C@H](C)C[C@H](C)/C=C/C=C/C=C/1C [SIROLIMUS],IC50,MV4-11 [1],> 500 nM
same,IC50,OCI-AML2,> 500 nM
same,IC50,OCI-AML-3,> 500 nM
same,Activity,MV4-11 [2],15.3%
same,Activity,MV4-11 [3],5.77%
same,Activity,MV4-11 [4],0.6%
same,viability at 1 µM,"MV4-11 [5]; Homo sapiens, MV4-11, 48 h, read-out: Activity",78.3%
same,Activity,MV4-11 [6],37%
same,Activity,MV4-11 [7],42.4%
same,Activity,MV4-11 [8],3.48%
same,Activity,MV4-11 [9],17.1%
same,Activity,MM1.S [10],0.45%
same,Activity,MM1.S [11],2.81%
same,Activity,MM1.S [12],0.47%
same,viability at 1 µM,"MM1.S [13]; Homo sapiens, MM1.S, 48 h, read-out: Activity",96.3%
same,Activity,MM1.S [14],15%
same,Activity,MM1.S [15],29.7%
same,Activity,MM1.S [16],1.74%
same,Activity,MM1.S [17],53.6%
same,Activity,[18],Non-Toxic
same,inhibition,[19],Active
same,inhibition,[20],Active
same,inhibition,[21],Active
same,TGI,MM1.S [22],73.8%
CN1CCN(C(=O)Nc2ccc(-c3nc(N4CCOCC4)c4cnn(CCCCCCC(=O)NO)c4n3)cc2)CC1,IC50,HCT-116,83.5 nM
same,IC50,Raji,70.4 nM
same,IC50,MM1.S [23],62.2 nM
same,IC50,[24],3.4 nM
same,IC50,MV4-11 [1],7.01 nM
same,IC50,OCI-AML2,8.55 nM
same,IC50,OCI-AML-3,35.3 nM
same,inhibition,[25],98.1%
same,inhibition,[26],52.7%
O=C(CCCCCCC(=O)Nc1ccccc1)NO [VORINOSTAT],Activity,MV4-11 [2],40%
same,Activity,MV4-11 [3],37.9%
same,Activity,MV4-11 [4],3.51%
same,Activity,MV4-11 [5],18.6%
same,Activity,MV4-11 [27],37%
same,Activity,MV4-11 [28],42.4%
same,Activity,MV4-11 [29],3.48%
same,Activity,MV4-11 [30],17.1%
same,Activity,MM1.S [10],9.68%
same,Activity,MM1.S [11],11.8%
same,Activity,MM1.S [12],3.04%
same,Activity,MM1.S [13],75.4%
same,Activity,MM1.S [31],15%
same,Activity,MM1.S [32],29.7%
same,Activity,MM1.S [33],1.74%
same,Activity,MM1.S [34],53.6%
same,Activity,[35],Non-Toxic
same,Activity,[36],Non-Toxic
